Assay results of several laboratories.
Lines come from different studies, so protocols differ.
Tmem97: Sigma intracellular receptor 2 (Tmem97, Rattus norvegicus, UniProt Q5U3Y7)
HTR2C: 5-hydroxytryptamine receptor 2C (HTR2C, Homo sapiens, UniProt P28335)
HTR2B: 5-hydroxytryptamine receptor 2B (HTR2B, Homo sapiens, UniProt P41595)
blaNDM-1: Metallo-beta-lactamase type 2 (blaNDM-1, Klebsiella pneumoniae, UniProt C7C422)

| Compound | target | assay | setting | endpoint | value |
| --- | --- | --- | --- | --- | --- |
| CCCCN1CCc2cc(OC)c(OC)cc2C1 | Tmem97 | ligand displacement, radioligand | cell membranes | Ki | 0.015 µM |
| Ic1ccccc1CN[C@@H]1C2CCN(CC2)[C@@H]1C(c1ccccc1)c1ccccc1 (racemic) | Substance-P receptor (TACR1, Homo sapiens, UniProt P25103) | ligand displacement, radioligand |  | IC50 | 0.00262 µM |
| CC(C)[C@@H](Nc1nc(I)nc2c1ncn2[C@H]1[C@H](O)[C@H](O)[C@]2(CO)C[C@H]12)C1CC1 | HTR2C | ligand displacement, radioligand |  | Ki | 0.344 µM |
| COc1cc(CC(C)N)c(OC)cc1I (stereo not drawn) | HTR2B | ligand displacement, radioligand |  | Ki | 0.0012 µM |
| COc1cc(CC(C)N)c(OC)cc1I (racemic) | HTR2C | ligand displacement, radioligand |  | Ki | 0.00042 µM |
| COc1ccc2cccc(C(CO)CNC(=O)CF)c2c1 (stereo not drawn) | Melatonin receptor type 1A (MTNR1A, Homo sapiens, UniProt P48039) | GTPγS binding, agonist, radiometric | cell membranes | EC50 | 0.0794 µM |
| CC1(C)S[C@H]2CS[C@H](CS)N2[C@@H]1C(=O)O | blaNDM-1 | enzyme activity, inhibitor, absorbance | pH 7.5 | Ki | 18 µM |
| C[C@H](N)Cn1ncc2ccc3c(c21)CCCO3 | 5-hydroxytryptamine receptor 2A (Rattus norvegicus, UniProt P14842) | calcium signal, agonist, fluorescence |  | EC50 | 0.0225 µM |
| COc1cc2c3c(c1OC)-c1ccccc1CC3NCC2 (stereo not drawn) | HTR2C | ligand displacement, radioligand | cell membranes | Ki | 0.446 µM |
| CSC[C@@]12C[C@@H]1[C@@H](n1cnc3c(N[C@H](C(C)C)C4CC4)nc(Cl)nc31)[C@H](O)[C@@H]2O | HTR2C | ligand displacement, radioligand |  | Ki | 2.57 µM |
| CCN(CC)CCNC(=O)c1ccc(F)cc1 | Tmem97 | ligand displacement, radioligand | cell membranes | Ki | 120 µM |
| CCC1CCN(C(=O)[C@H](CCCNC(=N)N)NS(=O)(=O)c2cccc3c(N(C)C)cccc23)CC1 | Prothrombin (F2, Bos taurus, UniProt P00735) | binding, ITC |  | Kd | 0.022 µM |
| CCCN1CCc2cc(OC)cc3c2[C@H]1Cc1ccc(O)c(O)c1-3 | D(3) dopamine receptor (Drd3, Rattus norvegicus, UniProt P19020) | binding, radioligand | cell membranes | Kd | 0.00202 µM |
| CSc1nc(N[C@H](C(C)C)C2CC2)c2ncn([C@H]3[C@H](O)[C@H](O)[C@]4(CO)C[C@H]34)c2n1 | HTR2C | ligand displacement, radioligand |  | Ki | 0.432 µM |
| CN(C)CCc1c[nH]c2ccc(Cn3cncn3)cc12 | HTR2B | calcium signal, agonist, fluorescence |  | EC50 | 14 µM |
| COc1cc2c3c(c1OC)-c1ccccc1C[C@H]3N(C)CC2 | HTR2C | ligand displacement, radioligand | cell membranes | Ki | 0.0222 µM |
| CC(C)C(Nc1nc(Cl)nc2c1ncn2[C@H]1[C@H](O)[C@H](O)[C@]2(CO)C[C@H]12)C(C)C | HTR2C | ligand displacement, radioligand |  | Ki | 1.16 µM |
| O=C(O)[C@H]1CS[C@@H]2CS[C@@H](CS)N12 | blaNDM-1 | enzyme activity, inhibitor, absorbance | pH 7.5 | Ki | 19 µM |
